In publication PMC3059893 (Biochemistry, 2011):
Where two headings read alike, the source gives them in different places. Peptide text beside a SMILES is read from it. * marks the point of attachment. Dansyl = CN(C)c1cccc2c(S(=O)(=O)*)cccc12

Columns and labels:
Tiam2 PDZ domain = biological target: T1, Tiam2 PDZ domain (Mus musculus, UniProt Q6ZPF3); assay: Equilibrium fluorescence anisotropy binding of dansylated peptides
T1 sequence (Q6ZPF3 908-997 limits assumed): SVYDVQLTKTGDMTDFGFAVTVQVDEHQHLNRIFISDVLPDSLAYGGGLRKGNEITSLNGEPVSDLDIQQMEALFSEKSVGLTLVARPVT
Outline: (§1)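 Purified PDZ domains were titrated from a 1.5 mM stock into 1 μM N-terminally dansylated peptide at 25 °C in a stirred cuvette. Proteins were expressed in E. coli BL21(DE3), purified by Ni-chelate and size-exclusion chromatography, and His6-tag cleaved by TEV; Tiam2 is mouse residues 809–994; mutants made by site-directed mutagenesis. Anisotropy ex 340/em 550 nm, buffer-blank corrected. Kd from hyperbolic fit, mean of ≥3 independent runs; ΔG = RT ln Kd (298.15 K).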

Tiam1 PDZ L915F = Tiam1 PDZ L915F (Homo sapiens, UniProt Q13009, L915F); assay: Fluorescence anisotropy binding, Tiam1 PDZ mutant; conditions: for ΔΔGb: ΔGb(mutant) − ΔGb(wild-type), L915F
Tiam1 PDZ L915F, sequence (Q13009 841-930 L915F limits assumed): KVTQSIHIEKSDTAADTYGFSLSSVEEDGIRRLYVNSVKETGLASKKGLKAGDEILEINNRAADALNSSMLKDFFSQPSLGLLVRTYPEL
Outline: as §1

Tiam1 PDZ L911M = Tiam1 PDZ L911M (Homo sapiens, UniProt Q13009, L911M); assay: Fluorescence anisotropy binding, Tiam1 PDZ mutant; conditions: for ΔΔGb: ΔGb(mutant) − ΔGb(wild-type), L911M
Tiam1 PDZ L911M, sequence (Q13009 841-930 L911M limits assumed): as the sequence (Q13009 841-930 L915F limits assumed) above, with L71M, F75L counted along it
Outline: as §1

[1] = test system: Tiam1 PDZ QM (L911M/K912E/L915F/L920V); assay: Fluorescence anisotropy binding, Tiam1 PDZ quadruple mutant; conditions: for ΔΔGb: ΔGb(mutant) − ΔGb(wild-type), QM
Outline: as §1

[2] = biological target: Tiam1 PDZ QM (L911M/K912E/L915F/L920V) (Homo sapiens, UniProt Q13009, K912E/L911M/L915F/L920V); assay: as above; conditions: for ΔGb: Tiam1 PDZ QM
Tiam1 PDZ QM (L911M/K912E/L915F/L920V) (Homo sapiens, UniProt Q13009, K912E/L911M/L915F/L920V), sequence (Q13009 841-930 L911M/K912E/L915F/L920V limits assumed): as the sequence (Q13009 841-930 L915F limits assumed) above, with L71M, K72E, L80V counted along it
Outline: as §1

Tiam1 PDZ L920V = Tiam1 PDZ L920V (Homo sapiens, UniProt Q13009, L920V); assay: Fluorescence anisotropy binding, Tiam1 PDZ mutant; conditions: for ΔΔGb: ΔGb(mutant) − ΔGb(wild-type)
Tiam1 PDZ L920V, sequence (Q13009 841-930 L920V limits assumed): as the sequence (Q13009 841-930 L915F limits assumed) above, with F75L, L80V counted along it
Outline: as §1

Tiam1 PDZ L915F/L920V [3] = assay: Fluorescence anisotropy binding and double-mutant cycle, Tiam1 PDZ mutant; conditions: for ΔΔΔGint (pair-wise coupling free energy): double-mutant cycle L915/L920 (S0 pocket); for Σ singles: sum of ΔΔGb of single mutants L915F and L920V; for ΔΔGb: ΔGb(mutant) − ΔGb(wild-type), L915F/L920V
Outline: (§2)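 Wild-type, single- and double-mutant Tiam1 PDZ (E. coli-expressed, tag-cleaved) were each titrated into 1 μM dansylated peptide at 25 °C. Anisotropy read at ex 340/em 550 nm; Kd from hyperbolic fit, ≥3 independent runs. ΔG = RT ln Kd at 298.15 K. Coupling energy ΔΔΔGint = (ΔGWT − ΔGM1) − (ΔGM2 − ΔGDM), with errors propagated by standard methods.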

Tiam1 PDZ L915F/L920V [4] = biological target: Tiam1 PDZ L915F/L920V (Mus musculus, UniProt Q60610, L915F/L920V, species not given); assay: as above; conditions: Tiam1 PDZ L915F/L920V; for Kd: fluorescence anisotropy, 25 °C
Tiam1 PDZ L915F/L920V (Mus musculus, UniProt Q60610, L915F/L920V, species not given), sequence (Q60610 2-1591 L915F/L920V): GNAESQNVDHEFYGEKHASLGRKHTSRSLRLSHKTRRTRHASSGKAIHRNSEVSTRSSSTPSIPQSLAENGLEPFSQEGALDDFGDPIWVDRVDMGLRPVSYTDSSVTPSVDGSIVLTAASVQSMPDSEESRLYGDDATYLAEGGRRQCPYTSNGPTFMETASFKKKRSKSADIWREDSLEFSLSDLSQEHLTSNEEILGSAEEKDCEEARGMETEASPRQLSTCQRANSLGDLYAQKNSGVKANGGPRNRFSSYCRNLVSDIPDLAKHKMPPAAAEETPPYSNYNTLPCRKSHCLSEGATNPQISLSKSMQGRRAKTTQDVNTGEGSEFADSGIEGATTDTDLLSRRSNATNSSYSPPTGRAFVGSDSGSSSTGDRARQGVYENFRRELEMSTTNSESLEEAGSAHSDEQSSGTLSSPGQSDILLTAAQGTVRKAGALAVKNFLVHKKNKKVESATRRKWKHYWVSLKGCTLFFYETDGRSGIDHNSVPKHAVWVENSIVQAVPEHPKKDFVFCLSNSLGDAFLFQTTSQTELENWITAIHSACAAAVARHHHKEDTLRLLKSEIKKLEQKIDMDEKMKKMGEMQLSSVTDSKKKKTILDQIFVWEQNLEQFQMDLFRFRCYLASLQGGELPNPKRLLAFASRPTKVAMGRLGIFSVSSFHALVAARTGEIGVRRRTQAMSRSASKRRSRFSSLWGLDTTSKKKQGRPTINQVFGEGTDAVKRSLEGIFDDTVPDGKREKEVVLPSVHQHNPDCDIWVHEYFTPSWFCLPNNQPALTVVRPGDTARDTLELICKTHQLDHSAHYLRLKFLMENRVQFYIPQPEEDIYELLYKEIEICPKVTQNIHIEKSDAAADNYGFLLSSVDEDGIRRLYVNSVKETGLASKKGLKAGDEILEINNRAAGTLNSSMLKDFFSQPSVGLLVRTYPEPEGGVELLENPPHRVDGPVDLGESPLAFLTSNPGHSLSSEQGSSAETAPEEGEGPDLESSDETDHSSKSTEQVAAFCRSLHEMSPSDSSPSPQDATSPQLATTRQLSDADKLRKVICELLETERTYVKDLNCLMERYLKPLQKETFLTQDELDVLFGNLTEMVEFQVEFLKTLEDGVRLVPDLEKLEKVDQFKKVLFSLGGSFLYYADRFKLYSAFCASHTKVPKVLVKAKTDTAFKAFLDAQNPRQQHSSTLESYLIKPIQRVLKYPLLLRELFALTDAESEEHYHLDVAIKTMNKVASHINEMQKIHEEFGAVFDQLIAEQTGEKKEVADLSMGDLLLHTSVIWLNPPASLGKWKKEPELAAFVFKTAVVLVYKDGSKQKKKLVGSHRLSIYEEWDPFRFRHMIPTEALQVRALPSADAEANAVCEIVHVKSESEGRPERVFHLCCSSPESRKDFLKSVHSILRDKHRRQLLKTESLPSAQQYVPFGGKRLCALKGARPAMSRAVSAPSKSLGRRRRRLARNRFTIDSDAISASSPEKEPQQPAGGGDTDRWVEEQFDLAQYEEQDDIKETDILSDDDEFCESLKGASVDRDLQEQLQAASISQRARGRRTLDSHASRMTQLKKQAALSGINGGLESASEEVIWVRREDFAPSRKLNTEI
Outline: as §2

Tiam1 PDZ K912E = Tiam1 PDZ K912E (Homo sapiens, UniProt Q13009, K912E); assay: Fluorescence anisotropy binding, Tiam1 PDZ mutant; conditions: for ΔΔGb: ΔGb(mutant) − ΔGb(wild-type), K912E
Tiam1 PDZ K912E, sequence (Q13009 841-930 K912E limits assumed): as the sequence (Q13009 841-930 L915F limits assumed) above, with K72E, F75L counted along it
Outline: as §1

Tiam1 PDZ L911M/K912E [5] = assay: Fluorescence anisotropy binding and double-mutant cycle, Tiam1 PDZ mutant; conditions: for ΔΔΔGint (pair-wise coupling free energy): double-mutant cycle L911/K912 (S-2 pocket); for Σ singles: sum of ΔΔGb of single mutants L911M and K912E; for ΔΔGb: ΔGb(mutant) − ΔGb(wild-type), L911M/K912E
Outline: as §2

Tiam1 PDZ L911M/K912E [6] = biological target: Tiam1 PDZ L911M/K912E (Mus musculus, UniProt Q60610, L911M/K912E, species not given); assay: as above; conditions: Tiam1 PDZ L911M/K912E; for Kd: fluorescence anisotropy, 25 °C
Tiam1 PDZ L911M/K912E (Mus musculus, UniProt Q60610, L911M/K912E, species not given), sequence (Q60610 2-1591 L911M/K912E): as the sequence (Q60610 2-1591 L915F/L920V) above, with L910M, K911E, F914L, V919L counted along it
Outline: as §2

[7] = biological target: Tiam1 PDZ domain (wild-type) (Homo sapiens, UniProt Q13009); assay: Equilibrium fluorescence anisotropy binding of dansylated peptides
Tiam1 PDZ domain (wild-type), sequence (Q13009 841-930 limits assumed): as the sequence (Q13009 841-930 L915F limits assumed) above, with F75L counted along it
Outline: as §1

Caspr4 = biological target: T2, Caspr4 (Homo sapiens); assay: fluorescence anisotropy
T2 chain: ENQKEYFF

Syndecan1 = biological target: T3, Syndecan1 (Homo sapiens); assay: fluorescence anisotropy
T3 chain: TKQEEFYA

| Molecule | Kd (Tiam2 PDZ domain) | Kd (Tiam1 PDZ L915F) | ΔGb (Tiam1 PDZ L915F; Tiam1 PDZ L915F) | ΔΔGb (Tiam1 PDZ L915F) | Kd (Tiam1 PDZ L911M) | ΔGb (Tiam1 PDZ L911M; Tiam1 PDZ L911M) | ΔΔGb (Tiam1 PDZ L911M) | ΔΔGb [1] | Kd [2] | ΔGb [2] | Kd (Tiam1 PDZ L920V) | ΔGb (Tiam1 PDZ L920V; Tiam1 PDZ L920V) | ΔΔGb (Tiam1 PDZ L920V; L920V) | ΔΔΔGint (pair-wise coupling free energy) (Tiam1 PDZ L915F/L920V [3]) | Σ singles (Tiam1 PDZ L915F/L920V [3]) | ΔGb (Tiam1 PDZ L915F/L920V [4]) | Kd (Tiam1 PDZ L915F/L920V [4]) | ΔΔGb (Tiam1 PDZ L911M/K912E [5]) | ΔGb (Tiam1 PDZ L911M/K912E [6]) | Kd (Tiam1 PDZ L911M/K912E [6]) | also measured |
| --- | --- | --- | --- | --- | --- | --- | --- | --- | --- | --- | --- | --- | --- | --- | --- | --- | --- | --- | --- | --- | --- |
| C[C@H](NC(=O)[C@H](Cc1ccc(O)cc1)NC(=O)[C@H](Cc1ccc(O)cc1)NC(=O)[C@H](CCC(=O)O)NC(=O)[C@H](CCCCN)NC(=O)[C@H](CCCNC(=N)N)NC(=O)[C@H](CO)NC(=O)[C@H](CO)NS(=O)(=O)c1cccc2c(N(C)C)cccc12)C(=O)O [Model, reference compound] (Dansyl-SSRKEYYA-OH) | 24.1 ± 7.1 µM | – | – | – | – | – | – | – | – | – | – | – | – | – | – | – | – | – | – | – | – |
| C[C@H](NC(=O)[C@H](Cc1ccc(O)cc1)NC(=O)[C@H](Cc1ccccc1)NC(=O)[C@H](CCC(=O)O)NC(=O)[C@H](CCC(=O)O)NC(=O)[C@H](CCC(N)=O)NC(=O)[C@H](CCCCN)NC(=O)[C@@H](NS(=O)(=O)c1cccc2c(N(C)C)cccc12)[C@@H](C)O)C(=O)O [Syndecan1] (Dansyl-TKQEEFYA-OH) | 200 ± 20 µM | 81 ± 7 µM | -5.58 ± 0.05 kcal/mol | 0.65 ± 0.06 kcal/mol | 34.7 ± 0.7 µM | -6.08 ± 0.01 kcal/mol | 0.15 ± 0.02 kcal/mol | 0.89 ± 0.04 kcal/mol | 122 ± 8 µM | -5.33 ± 0.04 kcal/mol | 46 ± 3 µM | -5.92 ± 0.03 kcal/mol | 0.31 ± 0.04 kcal/mol | 0.36 ± 0.13 kcal/mol | 0.96 ± 0.07 kcal/mol | -4.91 ± 0.08 kcal/mol | 250 ± 20 µM | 1.20 ± 0.10 kcal/mol | -5.00 ± 0.10 kcal/mol | 211 ± 36 µM | fold lower Kd than Tiam2 PDZ domain ([1]; QM vs Tiam2 PDZ): 1.6 fold; ΔΔGb (Tiam1 PDZ L915F/L920V [3]): 1.32 ± 0.09 kcal/mol; Kd (Tiam1 PDZ K912E): 140 ± 20 µM; ΔGb (Tiam1 PDZ K912E; Tiam1 PDZ K912E): -5.25 ± 0.08 kcal/mol; ΔΔGb (Tiam1 PDZ K912E): 0.98 ± 0.09 kcal/mol; ΔΔΔGint (pair-wise coupling free energy) (Tiam1 PDZ L911M/K912E [5]): 0.07 ± 0.13 kcal/mol; Σ singles (Tiam1 PDZ L911M/K912E [5]): 1.13 ± 0.09 kcal/mol |
| CN(C)c1cccc2c(S(=O)(=O)N[C@@H](CCC(=O)O)C(=O)N[C@@H](CC(N)=O)C(=O)N[C@@H](CCC(N)=O)C(=O)N[C@@H](CCCCN)C(=O)N[C@@H](CCC(=O)O)C(=O)N[C@@H](Cc3ccc(O)cc3)C(=O)N[C@@H](Cc3ccccc3)C(=O)N[C@@H](Cc3ccccc3)C(=O)O)cccc12 [Caspr4] (Dansyl-ENQKEYFF-OH) | 3.4 ± 0.3 µM | 61 ± 4 µM | -5.74 ± 0.04 kcal/mol | 0.69 ± 0.04 kcal/mol | 14 ± 0.3 µM | -6.61 ± 0.01 kcal/mol | -0.18 ± 0.02 kcal/mol | -0.02 ± 0.02 kcal/mol | 18.3 ± 0.3 µM | -6.46 ± 0.01 kcal/mol | 10.8 ± 0.6 µM | -6.77 ± 0.03 kcal/mol | -0.33 ± 0.04 kcal/mol | 0.38 ± 0.10 kcal/mol | 0.36 ± 0.06 kcal/mol | -5.61 ± 0.04 kcal/mol | 76.5 ± 3.4 µM | 0.24 ± 0.02 kcal/mol | -6.19 ± 0.02 kcal/mol | 28.9 ± 0.9 µM | fold higher Kd than Tiam2 PDZ domain ([1]; QM vs Tiam2 PDZ): 5 fold; fold lower Kd for Tiam2 PDZ than for Tiam1 PDZ (Tiam2 PDZ domain; Tiam2 vs Tiam1 PDZ): ~6 fold; ΔGb ([7]; wild-type Tiam1 PDZ, ΔG = RT ln(Kd), T 298.15 K): -6.43 ± 0.01 kcal/mol; fold decrease in Kd vs wild-type Tiam1 PDZ (Tiam1 PDZ L920V; L920V): ~2 fold; Kd (Tiam1 PDZ K912E): 58.6 ± 4.1 µM; ΔGb (Tiam1 PDZ K912E; Tiam1 PDZ K912E): -5.77 ± 0.04 kcal/mol; ΔΔGb (Tiam1 PDZ K912E): 0.67 ± 0.04 kcal/mol; ΔΔΔGint (pair-wise coupling free energy) (Tiam1 PDZ L911M/K912E [5]): -0.25 ± 0.04 kcal/mol; Σ singles (Tiam1 PDZ L911M/K912E [5]): 0.49 ± 0.04 kcal/mol |
| C[C@H](NC(=O)[C@H](Cc1c[nH]c2ccccc12)NC(=O)[C@H](Cc1ccc(O)cc1)NC(=O)[C@H](CCCCN)NC(=O)[C@H](CCC(=O)O)NC(=O)[C@H](C)NC(=O)[C@H](C)NC(=O)[C@H](Cc1ccc(O)cc1)NS(=O)(=O)c1cccc2c(N(C)C)cccc12)C(=O)O [Tiam1 peptide 2 (Group I)] (Dansyl-YAAEKYWA-OH) | 10.9 ± 0.4 µM | – | – | – | – | – | – | – | – | – | – | – | – | – | – | – | – | – | – | – | Kd [7]: 90.3 ± 8.3 µM |
| CC(C)[C@H](NC(=O)[C@H](Cc1ccc(O)cc1)NC(=O)[C@H](Cc1ccc(O)cc1)NC(=O)[C@H](CCC(=O)O)NC(=O)[C@H](CCCCN)NC(=O)[C@H](CC(=O)O)NC(=O)[C@H](CCCCN)NC(=O)[C@H](CC(N)=O)NS(=O)(=O)c1cccc2c(N(C)C)cccc12)C(=O)O [Neurexin1] (Dansyl-NKDKEYYV-OH) | 5 ± 0.2 µM | – | – | – | – | – | – | -2.30 ± 0.10 kcal/mol | 46 ± 2 µM | -5.91 ± 0.04 kcal/mol | – | – | – | – | – | -5.15 ± 0.07 kcal/mol | 166 ± 12 µM | -1.30 ± 0.30 kcal/mol | -4.90 ± 0.30 kcal/mol | 270 ± 150 µM | Kd (Tiam1 PDZ L915F; Tiam1 PDZ L915F, fluorescence anisotropy, 25 °C): too weak to allow for reliable measurement; Kd (Tiam1 PDZ L911M; Tiam1 PDZ L911M, fluorescence anisotropy, 25 °C): bound very weakly; fold higher Kd than Tiam2 PDZ domain ([1]; QM vs Tiam2 PDZ): 9 fold; Kd (Tiam1 PDZ L920V; Tiam1 PDZ L920V, fluorescence anisotropy, 25 °C): too weak to allow for reliable measurement; ΔΔGb (Tiam1 PDZ L915F/L920V [3]): -1.58 ± 0.10 kcal/mol; Kd (Tiam1 PDZ K912E; Tiam1 PDZ K912E, fluorescence anisotropy, 25 °C): bound very weakly |
| Tiam1 PDZ (protein) VTQSIHIEKSDTAADTYGFSLSSVEEDGIRRLYVNSVKETGLASKKGLKAGDEILEINNRAADALNSSMM | – | – | – | – | – | – | – | – | – | – | – | – | – | – | – | – | – | – | – | – | Kd (Caspr4): 14 µM; Kd (Syndecan1): 34.7 µM |
